According to ChEMBL document CHEMBL3112482, “Nonclassical antifolates, part 5. Benzodiazepine analogs as a new class of DHFR inhibitors: synthesis, antitumor testing and molecular modeling study” (Eur J Med Chem, 2014):

Columns and labels:
Format in all cases: functional
[1] = test system: LOX IMVI; experiment: Growth inhibition of human LOXIMVI cells at 10 uM after 48 hrs; conditions: read-out: GI
In short: (§1)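 Single-dose primary screen in the NCI 60 human tumour cell line panel, run at the NCI facility. The panel covers nine subpanels: leukaemia, non-small cell lung, colon, CNS, melanoma, ovarian, renal, prostate and breast. Read-out was percent growth of treated cells, shown as a mean graph and reported as percent growth inhibition.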

[2] = test system: M14; experiment: Growth inhibition of human M14 cells at 10 uM after 48 hrs; conditions: M14, 48 h, read-out: GI; in short: as §1
[3] = test system: OVCAR-8; experiment: Growth inhibition of human OVCAR8 cells at 10 uM after 48 hrs; conditions: OVCAR-8, 48 h, read-out: GI; in short: as §1
[4] = test system: SF-295; experiment: Growth inhibition of human SF295 cells at 10 uM after 48 hrs; conditions: SF-295, 48 h, read-out: GI
In short: (§2)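 NCI 60-cell-line disease-oriented human tumor panel, single-dose primary screen at 10 µM. Data given as mean-graph percent growth of treated cells, reported as percent growth inhibition (GI %).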

[5] = test system: HT-29; experiment: Growth inhibition of human HT-29 cells at 10 uM after 48 hrs; conditions: HT-29, 48 h, read-out: GI; in short: as §1
[6] = test system: HCT-15; experiment: Growth inhibition of human HCT15 cells at 10 uM after 48 hrs; conditions: HCT-15, 48 h, read-out: GI; in short: as §1
[7] = test system: UACC-62; experiment: Growth inhibition of human UACC62 cells at 10 uM after 48 hrs; conditions: UACC-62, 48 h, read-out: GI; in short: as §2
[8] = test system: BT-549; experiment: Growth inhibition of human BT549 cells at 10 uM after 48 hrs; conditions: BT-549, 48 h, read-out: GI; in short: as §1
[9] = test system: HOP-62; experiment: Growth inhibition of human HOP62 cells at 10 uM after 48 hrs; conditions: HOP-62, 48 h, read-out: GI; in short: as §1
[10] = test system: U-251; experiment: Growth inhibition of human U251 cells at 10 uM after 48 hrs; conditions: U-251, 48 h, read-out: GI; in short: as §2
[11] = test system: NCI-H226; experiment: Growth inhibition of human NCI-H226 cells at 10 uM after 48 hrs; conditions: NCI-H226, 48 h, read-out: GI; in short: as §1
[12] = test system: NCI-H522; experiment: Growth inhibition of human NCI-H522 cells at 10 uM after 48 hrs; conditions: NCI-H522, 48 h, read-out: GI; in short: as §1
[13] = test system: A549; experiment: Growth inhibition of human A549 cells at 10 uM after 48 hrs; conditions: A549, 48 h, read-out: GI; in short: as §1
[14] = test system: SK-MEL-2; experiment: Growth inhibition of human SK-MEL-2 cells at 10 uM after 48 hrs; conditions: SK-MEL-2, 48 h, read-out: GI; in short: as §2
[15] = test system: OVCAR-3; experiment: Growth inhibition of human OVCAR3 cells at 10 uM after 48 hrs; conditions: OVCAR-3, 48 h, read-out: GI; in short: as §1
[16] = test system: Malme-3M; experiment: Growth inhibition of human MALME-3M cells at 10 uM after 48 hrs; conditions: read-out: GI; in short: as §1
[17] = test system: MOLT-4; experiment: Growth inhibition of human MOLT4 cells at 10 uM after 48 hrs; conditions: MOLT-4, 48 h, read-out: GI; in short: as §1
[18] = test system: MDA-MB-435; experiment: Growth inhibition of human MDA-MB-435 cells at 10 uM after 48 hrs; conditions: MDA-MB-435, 48 h, read-out: GI; in short: as §1
[19] = test system: SN12C; experiment: Growth inhibition of human SN12C cells at 10 uM after 48 hrs; conditions: read-out: GI; in short: as §2
[20] = test system: RPMI-8226; experiment: Growth inhibition of human RPMI8226 cells at 10 uM after 48 hrs; conditions: RPMI-8226, 48 h, read-out: GI; in short: as §1
[21] = test system: COLO 205; experiment: Growth inhibition of human COLO205 cells at 10 uM after 48 hrs; conditions: COLO 205, 48 h, read-out: GI; in short: as §1
[22] = Cytotoxicity against human colon cancer cells at 10 uM after 48 hrs; conditions: Cancer cell lines; in short: as §1
[23] = Cytotoxicity against human melanoma cells at 10 uM after 48 hrs; conditions: Melanoma cell; in short: as §1
[24] = Cytotoxicity against human prostate cancer cells at 10 uM after 48 hrs; conditions: Cancer cell lines
[25] = Cytotoxicity against human CNS cancer cells at 10 uM after 48 hrs; conditions: Cancer cell lines
[26] = Cytotoxicity against human non-small cell lung cancer cells at 10 uM after 48 hrs; conditions: Cancer cell lines; in short: as §1
[27] = Cytotoxicity against human renal cancer cells at 10 uM after 48 hrs; conditions: Cancer cell lines
[28] = Cytotoxicity against human breast cancer cells at 10 uM after 48 hrs; conditions: Cancer cell lines; in short: as §1
[29] = read-out: LC50 (the source's name)

COc1ccc(/C=C2\CCCc3c2nc(C)nc3-c2ccc(OC)cc2)cc1
inhibition of growth at 10 µM [1]: < 30% | inhibition of growth at 10 µM [2]: < 30% | inhibition of growth at 10 µM [3]: < 30% | inhibition of growth at 10 µM [4]: < 30% | inhibition of growth at 10 µM [5]: < 30% | inhibition of growth at 10 µM [6]: < 30% | inhibition of growth at 10 µM [7]: < 30% | inhibition of growth at 10 µM [8]: < 30% | inhibition of growth at 10 µM [9]: < 30% | inhibition of growth at 10 µM [10]: < 30% | inhibition of growth at 10 µM [11]: < 30% | inhibition of growth at 10 µM [12]: < 30% | inhibition of growth at 10 µM [13]: < 30% | inhibition of growth at 10 µM [14]: < 30% | inhibition of growth at 10 µM [15]: < 30% | inhibition of growth at 10 µM [16]: < 30% | inhibition of growth at 10 µM [17]: < 30% | inhibition of growth at 10 µM [18]: 40.5% | inhibition of growth at 10 µM [19]: < 30% | inhibition of growth at 10 µM [20]: 50.1% | inhibition of growth at 10 µM [21]: < 30%

Cc1nc2c(c(-c3ccc(Cl)cc3)n1)CCC/C2=C\c1ccc(Cl)cc1
inhibition of growth at 10 µM [1]: 63.2% | inhibition of growth at 10 µM [2]: 34.7% | inhibition of growth at 10 µM [3]: < 30% | inhibition of growth at 10 µM [4]: < 30% | inhibition of growth at 10 µM [5]: 45.6% | inhibition of growth at 10 µM [6]: < 30% | inhibition of growth at 10 µM [7]: < 30% | inhibition of growth at 10 µM [8]: 34% | inhibition of growth at 10 µM [9]: < 30% | inhibition of growth at 10 µM [10]: 44% | inhibition of growth at 10 µM [11]: < 30% | inhibition of growth at 10 µM [12]: < 30% | inhibition of growth at 10 µM [13]: < 30% | inhibition of growth at 10 µM [14]: < 30% | inhibition of growth at 10 µM [15]: < 30% | inhibition of growth at 10 µM [16]: < 30% | inhibition of growth at 10 µM [17]: < 30% | inhibition of growth at 10 µM [18]: 77.7% | inhibition of growth at 10 µM [19]: < 30% | inhibition of growth at 10 µM [21]: < 30%

Nc1nc2c(c(-c3ccc(Cl)cc3)n1)CCC/C2=C\c1ccc(Cl)cc1
GI50 [22]: 4 µM | TGI [22]: 12.5 µM | CC50 [22, 29]: 51.3 µM | inhibition of growth at 10 µM [2]: 89% | inhibition of growth at 10 µM [3]: 58.8% | GI50 [23]: 15.4 µM | TGI [23]: 36.5 µM | CC50 [23, 29]: 80 µM | inhibition of growth at 10 µM [4]: 32.5% | inhibition of growth at 10 µM [5]: 92.3% | inhibition of growth at 10 µM [6]: 41.7% | inhibition of growth at 10 µM [7]: < 30% | GI50 [24]: 12.3 µM | LC50 [24]: 95 µM | TGI [24]: 51.2 µM | inhibition of growth at 10 µM [8]: < 30% | GI50 [25]: 13.7 µM | TGI [25]: 53.1 µM | CC50 [25, 29]: 91.9 µM | inhibition of growth at 10 µM [9]: < 30% | inhibition of growth at 10 µM [10]: 86.1% | inhibition of growth at 10 µM [11]: < 30% | inhibition of growth at 10 µM [12]: 81% | inhibition of growth at 10 µM [13]: 33.3% | inhibition of growth at 10 µM [14]: < 30% | inhibition of growth at 10 µM [15]: 60.9% | inhibition of growth at 10 µM [16]: < 30% | GI50 [26]: 15.2 µM | TGI [26]: 55.7 µM | CC50 [26, 29]: 88.6 µM | CC50 [27]: 78.4 µM | GI50 [27]: 14.7 µM | TGI [27]: 40.6 µM | inhibition of growth at 10 µM [17]: 35.1% | inhibition of growth at 10 µM [19]: < 30% | inhibition of growth at 10 µM [21]: < 30% | GI50 [28]: 23.6 µM | LC50 (concentration killing 50% of cells) [28]: 92.2 µM | TGI [28]: 70.9 µM

Nc1nc2c(c(-c3ccc(Br)cc3)n1)CCC/C2=C\c1ccc(Br)cc1
inhibition of growth at 10 µM [2]: 38.1% | inhibition of growth at 10 µM [3]: < 30% | inhibition of growth at 10 µM [4]: < 30% | inhibition of growth at 10 µM [5]: 67.8% | inhibition of growth at 10 µM [6]: < 30% | inhibition of growth at 10 µM [7]: < 30% | inhibition of growth at 10 µM [8]: < 30% | inhibition of growth at 10 µM [9]: < 30% | inhibition of growth at 10 µM [10]: 65.2% | inhibition of growth at 10 µM [11]: < 30% | inhibition of growth at 10 µM [12]: 51.6% | inhibition of growth at 10 µM [13]: < 30% | inhibition of growth at 10 µM [14]: < 30% | inhibition of growth at 10 µM [15]: < 30% | inhibition of growth at 10 µM [16]: < 30% | inhibition of growth at 10 µM [17]: < 30% | inhibition of growth at 10 µM [18]: 63.2% | inhibition of growth at 10 µM [19]: < 30% | inhibition of growth at 10 µM [21]: < 30%
